≈ marks a conversion by molar mass, not a printed value.

The experiment has as its system Mycobacterium tuberculosis. As to the kind of experiment: Antimycobacterial activity against Mycobacterium tuberculosis H37Rv ATCC 27294 after 21 to 28 days by twofold agar dilution method. The experiment is classed as functional. The gist of the method:
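Twofold agar dilution on Middlebrook 7H11 agar with 10% OADC enrichment, compounds at […]. Each well received 10 μL of H37Rv suspension at 1.5 x 10⁵ cfu/mL grown in 7H9 broth with 10% ADC, giving a final inoculum of 1.5 x 10³ per well. Incubated 21–28 days. MIC read as lowest concentration completely inhibiting visible growth.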
For orientation: In agar dilution the substance is mixed into plates at graded concentrations.
As usually defined, the MIC is the lowest concentration found to suppress growth. Higher therefore signals a less susceptible organism. In turn, `O=C(c1ccc(Cl)cc1)c1c(-c2ccccc2)[nH]n(-c2ccc(Cl)cc2)c1=O` returned an MIC of 16 µg/mL (≈ 39.1 µM).
On to `Cc1nn(-c2ccccc2)c(O)c1C(=O)c1ccc(Cl)cc1`, for which it took 6.25 µg/mL (≈ 20 µM) to inhibit growth (MIC).
`O=C(c1ccc(Cl)cc1)c1c(C(F)(F)F)[nH]n(-c2ccccc2)c1=O` yielded a minimal inhibitory concentration (MIC) of more than 64 µg/mL.
Regarding `Cc1[nH]n(-c2ccc(C(C)C)cc2)c(=O)c1C(=O)c1ccc(Cl)cc1`, it took 16 µg/mL (≈ 45.1 µM) to inhibit growth (MIC).
Under `O=C(c1ccc(Cl)cc1)c1c(C(F)(F)F)[nH]n(-c2ccc(Cl)cc2)c1=O` stands more than 64 µg/mL.
For the compound `Cc1c(C(=O)c2ccc(Cl)cc2)c(=O)n(-c2ccccc2)n1C`, the minimal inhibitory concentration (MIC) was more than 100 µg/mL.
Consider `CC(C)c1[nH]n(-c2ccccc2)c(=O)c1C(=O)c1ccc(Cl)cc1`, for which it took 64 µg/mL (≈ 188 µM) to inhibit growth (MIC).
The compound `Cc1c(C(=O)c2ccc(Cl)cc2)c(=O)n(-c2ccc(Cl)cc2)n1Cc1ccccc1` yielded an MIC of 16 µg/mL (≈ 36.6 µM).
In turn, `Cc1c(C(=O)c2ccc(Cl)cc2)c(=O)n(-c2ccccc2)n1Cc1ccccc1` registered an MIC of more than 64 µg/mL.
Consider `Cc1[nH]n(-c2ccc(Cl)cc2)c(=O)c1C(=O)c1ccc(Cl)cc1`, for which the MIC was 6.25 µg/mL (≈ 18 µM).
Compound `Cc1[nH]n(-c2ccc(F)cc2)c(=O)c1C(=O)c1ccc(Cl)cc1` registered an MIC of 12.5 µg/mL (≈ 37.8 µM).
As for `Cc1c(C(=O)c2ccc(Cl)cc2)c(=O)n(-c2ccccc2)n1Cc1ccc([N+](=O)[O-])cc1`, the minimum inhibitory concentration (MIC) is more than 32 µg/mL.
For `Cc1c(C(=O)c2ccc(Cl)cc2)c(=O)n(-c2ccc(Cl)cc2)n1Cc1ccc([N+](=O)[O-])cc1` the value was 32 µg/mL (≈ 66.3 µM).
Turning to `Cc1c(C(=O)c2ccc(Cl)cc2)c(=O)n(-c2ccccc2)n1Cc1ccc(F)cc1`, the MIC is 32 µg/mL (≈ 76 µM).
For the compound `Cc1[nH]n(-c2ccc(Br)cc2)c(=O)c1C(=O)c1ccc(Cl)cc1`, the minimum inhibitory concentration (MIC) turned out to be 4 µg/mL (≈ 10.2 µM).
The compound `CC(C)c1[nH]n(-c2ccc(Cl)cc2)c(=O)c1C(=O)c1ccc(Cl)cc1` returned an MIC of 32 µg/mL (≈ 85.3 µM).
`O=C(c1ccc(Cl)cc1)c1c(-c2ccccc2)[nH]n(-c2ccccc2)c1=O` showed an MIC of 32 µg/mL (≈ 85.4 µM).
For `CC(C)c1ccc(-n2[nH]c(-c3ccccc3)c(C(=O)c3ccc(Cl)cc3)c2=O)cc1` the value was 32 µg/mL (≈ 76.8 µM); for `Cc1c(C(=O)c2ccc(Cl)cc2)c(=O)n(-c2ccc(Cl)cc2)n1Cc1ccc(F)cc1`, 32 µg/mL (≈ 70.3 µM); for `Cc1ccc(-n2nc(C)c(C(=O)c3ccc(Cl)cc3)c2O)cc1`, 16 µg/mL (≈ 49 µM).
Consider `Cc1ccc(-n2[nH]c(-c3ccccc3)c(C(=O)c3ccc(Cl)cc3)c2=O)cc1`, for which the minimum inhibitory concentration (MIC) was determined as 32 µg/mL (≈ 82.3 µM).
